{"source": "paper PMC5830699", "about": "(ACS Omega, 2018)", "key": {"Hydrogenivirga spp. MraY": {"system": "Hydrogenivirga spp. MraY", "assay_type": "biochemical", "conditions": "for IC50: read-out: MraY inhibition IC50"}, "C. difficile ATCC 43596": {"system": "C. difficile ATCC 43596", "test": "microbe, parasite or virus in culture", "assay_type": "cell-based, Clostridium difficile", "conditions": "for MIC: Clostridioides difficile, ATCC43596, read-out: C. difficile ATCC 43596 MIC"}, "M. jannaschii AglH": {"target": "T1, M. jannaschii AglH (Methanocaldococcus jannaschii, UniProt Q58513)", "T1 sequence (Q58513 1-301)": "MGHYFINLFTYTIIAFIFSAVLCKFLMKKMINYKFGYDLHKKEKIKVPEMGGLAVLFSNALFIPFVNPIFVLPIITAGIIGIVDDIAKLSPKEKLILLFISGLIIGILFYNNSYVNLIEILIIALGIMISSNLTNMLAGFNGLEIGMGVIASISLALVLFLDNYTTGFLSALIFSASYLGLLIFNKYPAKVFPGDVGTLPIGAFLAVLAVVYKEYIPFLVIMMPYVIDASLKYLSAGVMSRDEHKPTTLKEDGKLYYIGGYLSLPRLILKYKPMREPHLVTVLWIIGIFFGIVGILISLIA", "test": "AglH counterselection assay", "assay_type": "biochemical", "conditions": "read-out: AglH inhibition IC50, M. jannaschii AglH"}, "sheep blood": {"system": "sheep blood", "test": "Hemolysis assay", "assay_type": "cell-based", "conditions": "for IC50: read-out: hemolysis IC50, sheep blood"}, "E. coli WecA": {"target": "T2, E. coli WecA (Escherichia coli, UniProt P0AC78)", "T2 sequence (P0AC78 1-367)": "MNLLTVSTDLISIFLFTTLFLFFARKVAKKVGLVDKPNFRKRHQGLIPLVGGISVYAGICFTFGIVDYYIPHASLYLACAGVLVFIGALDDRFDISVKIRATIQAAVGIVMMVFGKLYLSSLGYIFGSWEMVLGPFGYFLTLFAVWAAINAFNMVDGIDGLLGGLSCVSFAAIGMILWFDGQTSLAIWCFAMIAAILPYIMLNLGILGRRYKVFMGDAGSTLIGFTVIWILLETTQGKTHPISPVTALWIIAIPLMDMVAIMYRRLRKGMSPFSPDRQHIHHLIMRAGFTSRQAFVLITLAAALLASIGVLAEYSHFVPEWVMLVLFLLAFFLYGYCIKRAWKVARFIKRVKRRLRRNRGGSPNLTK", "test": "biochemical", "assay_type": "biochemical"}, "[1]": {"system": "C. difficile (ATCC 43596) spores", "test": "C. difficile spore viability / outgrowth assay", "assay_type": "cell-based, Clostridium difficile", "conditions": "24 h treatment, taurocholate agar"}, "[2]": {"system": "C. difficile spore outgrowth", "conditions": "high concentrations; cited from earlier work"}, "vegetative C. difficile": {"system": "vegetative C. difficile", "conditions": "cited from earlier work"}, "M. smegmatis WecA": {"target": "T3, M. smegmatis WecA (Mycolicibacterium smegmatis, UniProt A0R211)", "T3 sequence (A0R211 1-406)": "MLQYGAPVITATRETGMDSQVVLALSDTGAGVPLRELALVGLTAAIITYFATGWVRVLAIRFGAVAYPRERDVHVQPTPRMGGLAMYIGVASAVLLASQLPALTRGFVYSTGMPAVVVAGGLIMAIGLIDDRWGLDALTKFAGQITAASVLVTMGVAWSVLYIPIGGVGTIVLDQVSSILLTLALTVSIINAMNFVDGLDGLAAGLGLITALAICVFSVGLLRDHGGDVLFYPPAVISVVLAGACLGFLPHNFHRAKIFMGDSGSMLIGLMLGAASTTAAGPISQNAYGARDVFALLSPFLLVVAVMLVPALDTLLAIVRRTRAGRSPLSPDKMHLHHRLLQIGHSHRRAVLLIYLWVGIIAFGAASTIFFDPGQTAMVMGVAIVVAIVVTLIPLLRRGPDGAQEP", "test": "WecA inhibition assay", "assay_type": "biochemical"}, "Vero cells": {"system": "Vero cells", "test": "Vero cell cytotoxicity", "assay_type": "cell-based, African green monkey", "outline": "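Vero cells (ATCC CCL-81) grown in flasks, then seeded into 96-well plates in Eagle's minimum essential medium with 10% FBS and penicillin–streptomycin. Test compound stock was 1 mg per 100 μL in PEG 300–water (1/1). Serial dilutions spanning 0.78–200 μg/mL were added, with known-toxicity control compounds on every plate. After incubation, cytotoxicity was read by MTT.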"}, "Water solubility": {"test": "Water solubility", "assay_type": "physicochemical"}, "[3]": {"system": "Clostridium perfringens (ATCC 13124)", "test": "microbe, parasite or virus in culture", "assay_type": "cell-based", "conditions": "ATCC13124, read-out: MIC Clostridium perfringens"}, "[4]": {"system": "Bacillus subtilis (ATCC 6051)", "test": "microbe, parasite or virus in culture", "assay_type": "cell-based", "conditions": "ATCC6051, read-out: MIC Bacillus subtilis"}, "Lactobacillus spp.": {"system": "Lactobacillus spp.", "assay_type": "cell-based"}, "Staphylococcus aureus": {"system": "Staphylococcus aureus", "assay_type": "cell-based"}, "[5]": {"system": "Staphylococcus pneumoniae", "assay_type": "cell-based"}, "[6]": {"system": "all Gram-negative bacteria tested", "assay_type": "cell-based"}}, "note": "Several values for one entry are separate records, joined by “and”; a condition that tells them apart may be missing. Equal entries are not always repeated. Entries after “also recorded” stand apart in the source; their conditions may differ. Where two headings read alike, the source gives them in different places."}
{"compound": "CN(CCCN)[C@H](C(=O)O)[C@@H](O[C@@H]1O[C@H](CN)[C@@H](O)[C@H]1O)[C@H]1O[C@@H](n2ccc(=O)[nH]c2=O)C(O)C1O", "note": "(stereo partly drawn) [compound 5, FR-900493-5′R,6′S-Diastereomer]", "values": [{"measurement": "IC50", "setting": "Hydrogenivirga spp. MraY", "value": "> 100", "unit": "µM"}, {"measurement": "MIC", "setting": "C. difficile ATCC 43596", "value": "> 25", "unit": "mg/L"}]}
{"compound": "tunicamycin [reference compound]", "values": [{"measurement": "C. difficile ATCC 43596 MIC", "setting": "C. difficile ATCC 43596", "value": ">25.0 mg/L and >50.0 mg/L"}, {"measurement": "IC50", "setting": "M. jannaschii AglH", "value": "13.3 ± 8.1", "unit": "µM"}, {"measurement": "IC50", "setting": "sheep blood", "value": "15 ± 7.83", "unit": "µM"}]}
{"compound": "NCCCN[C@H](C(N)=O)[C@H](O[C@@H]1O[C@H](CN)[C@@H](O)[C@H]1O)[C@H]1O[C@@H](n2ccc(=O)[nH]c2=O)C(O)C1O", "note": "(some centres unmarked) [compound 8, De N-Methyl FR-900493]", "values": [{"measurement": "IC50", "setting": "E. coli WecA", "value": "> 100", "unit": "µM"}, {"measurement": "WecA inhibitory activity (in words)", "setting": "E. coli WecA", "value": "completely lost"}, {"measurement": "MraY inhibitory activity (in words)", "setting": "Hydrogenivirga spp. MraY", "value": "completely lost"}, {"measurement": "IC50", "setting": "Hydrogenivirga spp. MraY", "value": "> 100", "unit": "µM"}, {"measurement": "MIC", "setting": "C. difficile ATCC 43596", "value": "> 25", "unit": "mg/L"}]}
{"compound": "CC(=O)NC[C@H]1CN(c2ccc(N3CCOCC3)c(F)c2)C(=O)O1", "note": "[linezolid]", "values": [{"measurement": "outgrowth of C. difficile spores (in words)", "setting": "[1]; 5× MIC", "value": "did not inhibit the spore outgrowth"}]}
{"compound": "CN(CCCN)[C@@H](C(=O)O)[C@@H](O[C@@H]1O[C@H](CN)[C@@H](O)[C@H]1O)[C@H]1O[C@@H](n2ccc(=O)[nH]c2=O)C(O)C1O", "note": "(stereo partly drawn) [compound 6, FR-900493-5′R, 6′R-Diastereomer]", "values": [{"measurement": "IC50", "setting": "Hydrogenivirga spp. MraY", "value": "> 100", "unit": "µM"}, {"measurement": "MIC", "setting": "C. difficile ATCC 43596", "value": "> 25", "unit": "mg/L"}]}
{"compound": "CCc1c(Cl)c(O)c(Cl)c(O)c1C(=O)O[C@H]1[C@H](O)[C@H](OC)[C@H](OC/C2=C\\C=C\\C[C@H](O)/C(C)=C/[C@H](CC)[C@@H](O[C@@H]3OC(C)(C)[C@@H](OC(=O)C(C)C)[C@H](O)[C@@H]3O)/C(C)=C/C(C)=C/C[C@@H]([C@@H](C)O)OC2=O)O[C@@H]1C", "note": "[fidaxomicin]", "values": [{"measurement": "concentration inhibiting C. difficile spore outgrowth", "setting": "[2]", "value": "4.0 to 14", "unit": "µg/mL"}, {"measurement": "MIC90", "setting": "vegetative C. difficile", "value": 0.5, "unit": "mg/L"}]}
{"compound": "CN(CCCC(=O)NCc1ccc(N2CCC(Oc3ccc(OC(F)(F)F)cc3)CC2)cc1)[C@H](C(N)=O)[C@H](O[C@@H]1O[C@H](CN)[C@@H](O)[C@H]1O)[C@H]1O[C@@H](n2ccc(=O)[nH]c2=O)C(O)C1O", "note": "(some centres unmarked) [compound 12]", "values": [{"measurement": "MraY inhibitory activity relative to FR-900493 (1)", "setting": "Hydrogenivirga spp. MraY", "value": "> 3", "unit": "fold"}, {"measurement": "anti-C. difficile activity in library screen", "setting": "C. difficile ATCC 43596", "value": "displayed anti-C. difficile activity"}, {"measurement": "MIC", "setting": "C. difficile ATCC 43596", "value": "50 ± 5.81", "unit": "mg/L"}]}
{"compound": "CN(CCCN)[C@H](C(N)=O)[C@H](O[C@@H]1O[C@H](CN)[C@@H](O)[C@H]1O)[C@H]1O[C@@H](n2ccc(=O)[nH]c2=O)C(O)C1O", "note": "(some centres unmarked) [compound 7, FR-900493-Amide]", "values": [{"measurement": "WecA inhibitory activity (in words)", "setting": "E. coli WecA", "value": "equal to that of 1"}, {"measurement": "MraY inhibitory activity (in words)", "setting": "Hydrogenivirga spp. MraY", "value": "equal to that of 1"}, {"measurement": "IC50", "setting": "Hydrogenivirga spp. MraY", "value": "25 ± 9.67", "unit": "µM"}, {"measurement": "MIC", "setting": "C. difficile ATCC 43596", "value": "> 25", "unit": "mg/L"}]}
{"compound": "NC[C@H]1O[C@@H](O[C@@H]([C@H](NCCCC(=O)NCc2ccc(N3CCC(Oc4ccc(OC(F)(F)F)cc4)CC3)cc2)C(N)=O)[C@H]2O[C@@H](n3ccc(=O)[nH]c3=O)C(O)C2O)[C@H](O)[C@@H]1O", "note": "(some centres unmarked) [compound 11]", "values": [{"measurement": "C. difficile ATCC 43596 MIC", "setting": "C. difficile ATCC 43596", "value": "3.25 ± 4.40", "unit": "mg/L"}, {"measurement": "anti-C. difficile activity in library screen", "setting": "C. difficile ATCC 43596", "value": "displayed anti-C. difficile activity"}, {"measurement": "MIC", "setting": "C. difficile ATCC 43596", "value": 3.25, "unit": "mg/L"}, {"measurement": "IC50", "setting": "M. smegmatis WecA", "value": 0.25, "unit": "µM"}, {"measurement": "IC50", "setting": "Vero cells; Chlorocebus sabaeus, Vero, read-out: Vero cells IC50, cytotoxicity, MTT", "value": "65 ± 4.65", "unit": "µM"}, {"measurement": "cytotoxicity against Vero cells of 11 relative to 10", "setting": "Vero cells; less cytotoxic than 10", "value": "approximately 8 times"}, {"measurement": "induction of hemolysis (in words)", "setting": "sheep blood; at 100 μM concentration", "value": "does not induce hemolysis"}, {"measurement": "IC50", "setting": "sheep blood; listed as UT-17460 (11)", "value": "206 ± 4.33", "unit": "µM"}, {"measurement": "outgrowth of C. difficile spores (in words)", "setting": "[1]; 2× MIC", "value": "prevented the outgrowth; also recorded: inhibited the outgrowth"}, {"measurement": "water solubility of 11 relative to 10", "setting": "Water solubility; greater than 10", "value": 200, "unit": "times"}, {"measurement": "solubility", "setting": "Water solubility; water", "value": 22, "unit": "mg/mL"}, {"measurement": "MIC", "setting": "[3]", "value": 3.1, "unit": "mg/L"}, {"measurement": "MIC", "setting": "[4]", "value": 1.6, "unit": "mg/L"}, {"measurement": "growth inhibition of Lactobacillus spp.", "setting": "Lactobacillus spp.", "value": "> 25.0", "unit": "µg/mL"}, {"measurement": "growth inhibition of Staphylococcus aureus", "setting": "Staphylococcus aureus", "value": "> 25.0", "unit": "µg/mL"}, {"measurement": "growth inhibition of Staphylococcus pneumoniae", "setting": "[5]", "value": "> 25.0", "unit": "µg/mL"}, {"measurement": "growth inhibition of all Gram-negative bacteria tested", "setting": "[6]", "value": "> 25.0", "unit": "µg/mL"}]}
{"compound": "CN[C@H](CC(C)C)C(=O)N[C@H]1C(=O)N[C@@H](CC(N)=O)C(=O)N[C@H]2C(=O)N[C@H]3C(=O)N[C@H](C(=O)N[C@H](C(=O)O)c4cc(O)cc(O)c4-c4cc3ccc4O)[C@H](O)c3ccc(c(Cl)c3)Oc3cc2cc(c3O[C@@H]2O[C@H](CO)[C@@H](O)[C@H](O)[C@H]2O[C@H]2C[C@](C)(N)[C@H](O)[C@H](C)O2)Oc2ccc(cc2Cl)[C@H]1O", "note": "[vancomycin, reference compound]", "values": [{"measurement": "IC50", "setting": "E. coli WecA", "value": "> 50", "unit": "µM"}, {"measurement": "IC50", "setting": "Hydrogenivirga spp. MraY", "value": "> 50", "unit": "µM"}, {"measurement": "MIC", "setting": "C. difficile ATCC 43596", "value": 2.5, "unit": "mg/L"}, {"measurement": "outgrowth of C. difficile spores (in words)", "setting": "[1]; 5× MIC", "value": "did not inhibit the spore outgrowth"}]}
{"compound": "Cc1ncc([N+](=O)[O-])n1CCO", "note": "[metronidazole]", "values": [{"measurement": "outgrowth of C. difficile spores (in words)", "setting": "[1]; 5× MIC", "value": "did not inhibit the spore outgrowth"}]}
